Sampled rows, rich in hits. Any-hit rate of the full collection: about 4.5%.
OX1R antag-1 – OX1R (HCRTR1) antagonists, primary screen, fluorescence, CHO/OX1R cells, Fluo-8 calcium, orexin A | 330,000 tested, 0.43% active | Fluo-8 calcium fluorescence | inhibition, % at 5 µM | Orexin/Hypocretin receptor type 1 (Homo sapiens), O43613 | AID 434989, 2010;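 active = inhibition above its plate's threshold, mean inhibition of all tested compounds on the plate plus 3 SD, cut at about 37% in these data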
CHO parental Ca – ATP-evoked calcium signal inhibitors, parental CHO, primary screen, counter-screen for OX1R antagonist project, cell-based, fluorescence, Fluo-8 calcium dye | parental CHO-K1, ATP-induced calcium, Fluo-8 fluorescence | inhibition, % at 5.6 µM | 330,000 tested, 0.63% active | AID 463079, 2010;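 active = inhibition above that plate's mean sample inhibition plus 3 SD, cut at about 26% in these data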
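Material: parental CHO cells / Compound: single nominal dose of 5.6 µM per compound / Signal: Fluo-8 fluorescence / Replicates: singlicate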
OX1R antag-2 – antagonists of human orexin 1 receptor (OX1R); Orexin/Hypocretin receptor type 1 (Homo sapiens), O43613; OX1R-expressing cells, FRET antagonist read-out; inhibition, % at 6.6 µM; 330,000 tested, 1.8% active; in the data active = inhibition mostly above about 38%, no sharp cut-off; inactive = mostly below about 40%
TAAR1 antagonist – human TAAR1 antagonists, primary screen, Fluo-8 calcium fluorescence, CHO RD-HGA16 cells | antagonist | inhibition, % at 3 µM | 360,000 tested, 1.5% active;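 active = inhibition above a per-plate cutoff, the mean inhibition of test compounds on that plate plus 3 SD, cut at about 49% in these data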
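Material: CHO RD-HGA16 cells bearing hTAAR1; compound dosing: one-point dosing, 3 µM nominal final; schedule: dye loading 75 min at 37 °C, then 30 min room temperature; measured by: calcium fluorescence with Fluo-8; control set: vehicle and agonist controls; replication: n of 1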
GPR7 antagonist – GPR7 receptor antagonists, primary screen, cell-based, fluorescence, single concentration; GPR7-expressing cells, fluorescence antagonist assay; inhibition, % at 4.4 µM; 290,000 tested, 1.1% active; AID 1861, 2009; in the data active = inhibition above about 16%, passing the limit was not always enough;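 note: cells stimulated with the agonist NPW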
Target sequence (P48145 whole entry, looked up): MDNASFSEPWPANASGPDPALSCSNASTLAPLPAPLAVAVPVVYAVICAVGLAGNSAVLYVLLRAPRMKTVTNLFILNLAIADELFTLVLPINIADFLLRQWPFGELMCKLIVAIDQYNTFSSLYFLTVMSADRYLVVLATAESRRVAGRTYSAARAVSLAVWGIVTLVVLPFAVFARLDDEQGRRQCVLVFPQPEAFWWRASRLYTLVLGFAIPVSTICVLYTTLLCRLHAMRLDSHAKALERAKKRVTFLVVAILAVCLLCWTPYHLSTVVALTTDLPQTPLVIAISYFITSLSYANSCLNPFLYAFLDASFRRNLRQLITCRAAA
TAAR1 ag – human TAAR1 agonists, primary screen, Fluo-8 calcium fluorescence, CHO RD-HGA16 cells; AID 624467, 2012; activation, % at 3 µM; vehicle wells 0%, saturating PEA agonist 100%; 360,000 tested, 0.99% active; Trace amine-associated receptor 1 (Homo sapiens), Q96RJ0;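 active = activation above the mean activation of all test compounds in the run plus 3 SD, cut at about 38% in these data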
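System: CHO-derived RD-HGA16 cells with stable Gα16 and human TAAR1 / Times: 17-24 h plating, Fluo-8 75 min 37 °C, 30 min RT / Technique: calcium-sensitive Fluo-8 signal, excitation 470-495, emission 515-575 nm / Measure: % activation relative to PEA EC100 response / Benchmarks: DMSO and PEA EC100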
TAAR1 ag conf – human TAAR1 agonists, retest of hits, confirmation, Fluo-8 calcium fluorescence, CHO RD-HGA16 cells | shares compounds with TAAR1 ag | scaled: DMSO 0%, maximal phenethylamine 100% | activation, % at 3 µM | 2,400 tested, 82% active | AID 651783, 2012;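 active = activation above a cutoff set at the run's mean compound activation plus 3 SD, cut at about 39% in these data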
Ga16 ag counter – nonselective calcium mobilization agonists, CHO-Ga16 cells, counter-screen for hTAAR1 agonist project, cell-based, fluorescence, CHO-Ga16 parental line; 2,400 tested, 50% active; shares compounds with TAAR1 ag; activation, % at 3 µM; Fluo-8 calcium fluorescence; normalized to maximal ATP response, DMSO zero;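 active = activation above the run cutoff, the mean activation over all tested wells plus 3 SD, cut at about 12% in these data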
TAAR1 desens – TAAR1 desensitization by agonist hits, confirmation, counter-screen for TAAR1 agonist project, cell-based, fluorescence, tachyphylaxis; shares compounds with TAAR1 ag; CHO RD-HGA16 hTAAR1, Fluo-8 calcium, beta-PEA response inhibition; inhibition, % at 3 µM; 2,400 tested, 46% active;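 active = inhibition above the run cutoff, the mean inhibition of all test compounds plus 3 SD, cut at about 49% in these data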;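 note: beta-PEA stimulus applied at its EC80; loss of beta-PEA calcium signal after compound pretreatment read as receptor desensitization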
Ga16 nonsel ant – inhibition of ATP-evoked calcium response in CHO-Ga16 cells, counter-screen for TAAR1 agonist project, cell-based, fluorescence | CHO-Ga16 ATP-induced calcium, Fluo-8 fluorescence | AID 651952, 2012 | shares compounds with TAAR1 ag | inhibition, % at 3 µM | 2,400 tested, 39% active;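 active = inhibition above the plate's mean compound inhibition plus 3 SD, computed per plate, cut at about 22% in these data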
Hits are given with their value; – = inactive; · = not tested or not shown.

SMILES	OX1R antag-1	CHO parental Ca	OX1R antag-2	TAAR1 antagonist	GPR7 antagonist	TAAR1 ag	TAAR1 ag conf	Ga16 ag counter	TAAR1 desens	Ga16 nonsel ant
O=C(NCCc1ccccc1Cl)[C@@H]1CCCN1C(=O)[C@@H](NC(=O)N1CCOCC1)C1CCCCC1	·	·	·	–	·	57	74	–	80	–
O=C(Nc1ncc(S(=O)(=O)c2ccc([N+](=O)[O-])cc2)s1)c1ccccc1F	54	39	–	59	–	101	110	61	84	51
CCn1c2c(n(C(C)=O)c1=O)C[C@@H](c1ccccc1)[C@@H](C)[C@@H](C(=O)N1CCCC1)C2	·	·	·	–	·	–	·	·	·	·
COc1ccc(N(C(=O)Cn2nnc(-c3ccc(F)cc3)n2)C(C)C(=O)NC2CCCC2)cc1 (stereo not drawn)	–	–	–	–	–	–	·	·	·	·
CS(=O)(=O)c1cccc(NC(=O)c2ccc(Cl)c(Cl)c2)c1	–	–	–	–	–	88	60	43	–	28
CCc1nc2c(OCC3COc4ccccc4O3)cccn2c1N(C)C(=O)c1cccs1 (stereo not drawn)	·	·	·	–	·	–	·	·	·	·
CCc1ccc(CNC(=O)C2CC(=O)N(C3CCCC3)C2)cc1 (stereo not drawn)	–	–	–	–	–	–	·	·	·	·
CCN(c1cccc(C)c1)S(=O)(=O)c1cc2c3c(c1)CCC(=O)N3CCC2	–	–	–	–	·	–	·	·	·	·
CCOC(=O)Nc1sc2c(c1C(=O)OCC)CCC2	–	–	–	–	–	–	·	·	·	·
CC(=O)Nc1ccc(NC(=O)c2ccc([N+](=O)[O-])cc2Cl)cc1	–	–	–	–	–	–	·	·	·	·
O=C(CNC(=O)c1ccccc1C(=O)O)c1ccccc1	–	–	–	–	–	71	78	–	–	–
C/C(NCCc1ccc(O)cc1)=C1/CCOC1=O	·	·	·	83	·	83	91	–	69	–
COc1ccc(C(=O)NCc2cc(C)nc3ccccc23)cc1OC	–	–	–	–	–	–	·	·	·	·
CCCN1CCN(CCCNC(=O)Cn2nc(C)n3c(cc4cc(F)ccc43)c2=O)CC1	–	–	–	–	–	–	·	·	·	·
CN(N=Cc1ccccc1O)C(=O)c1ccccc1N	·	·	·	–	·	–	·	·	·	·
COCCCN(C(=O)CCOc1ccc(C)cc1)c1c(N)n(Cc2ccccc2)c(=O)[nH]c1=O	–	–	–	–	·	–	·	·	·	·
CN1CCN(c2ccc(NC(=O)CSc3ccccc3)cc2F)CC1	–	–	–	–	–	57	71	–	–	–
Cc1nn(C)c(Cl)c1/C=N/OC(=O)c1ccc(F)cc1	–	–	–	–	–	88	–	–	–	–
COc1ccc2c(c1)[n+](=O)c(C(C)=O)c(C)n2[O-]	–	–	–	–	–	–	·	·	·	·
O=C(O)c1ccc(N/N=C/C=C/c2ccccc2)cc1	–	–	–	–	–	57	–	12	–	–

Screening data from PubChem.
